In series [1] the test system is Heme. The series is described as follows: Binding affinity to heme in DMSO assessed as equilibrium constant by UV-visible spectrophotometry. Details: scale not given here. A digest of the protocol:
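Haem titrations were run in buffered 40% DMSO so that haem stays monomeric and aggregation and μ-oxo dimer formation are minimised. Binding data were fitted mathematically to two alternative binding-process models to pick the best fit.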

For series [2], the target named is T1, Cytochrome P450 3A4 (Homo sapiens, UniProt P08684). The series is described as follows: Inhibition of human recombinant CYP3A4 using […] as substrate. It counts as ADME.
T1 sequence (P08684 whole entry): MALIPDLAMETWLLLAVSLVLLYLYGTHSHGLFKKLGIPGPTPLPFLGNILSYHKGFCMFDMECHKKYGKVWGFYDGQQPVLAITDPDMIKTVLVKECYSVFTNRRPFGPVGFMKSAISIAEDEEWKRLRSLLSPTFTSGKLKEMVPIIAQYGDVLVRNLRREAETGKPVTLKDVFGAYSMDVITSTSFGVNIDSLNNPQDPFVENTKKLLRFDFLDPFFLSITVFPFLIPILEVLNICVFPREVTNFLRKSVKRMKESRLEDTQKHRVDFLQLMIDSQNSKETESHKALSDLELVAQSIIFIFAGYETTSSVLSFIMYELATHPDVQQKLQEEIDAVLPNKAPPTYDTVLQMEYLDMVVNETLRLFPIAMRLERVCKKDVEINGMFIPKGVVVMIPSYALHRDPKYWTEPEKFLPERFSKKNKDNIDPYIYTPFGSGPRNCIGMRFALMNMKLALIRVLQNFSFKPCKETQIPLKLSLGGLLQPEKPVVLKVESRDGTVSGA
Series [3] relates to Plasmodium yoelii. Kind of series: Antimalarial activity as reduced parasitaemia at day 4 against Plasmodium yoelii 17X infected CD1 mice (Mus musculus) at 40 mg/kg. Details: dose 40 mg/kg. The format is functional, organism-based. A digest of the protocol:
(§1)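 Standard Peters 4-day test in female age-matched CD1 mice, randomised into groups of 5. Mice were infected iv on day 0 with 6.4 × 10^6 or 10.0 × 10^6 parasites (P. berghei or P. yoelii) from infected donors. Peripheral-blood parasitaemia was read by flow cytometry at day 4 and compared with vehicle-treated groups. Doses ranged up to 40 mg/kg.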

Series [4] deals with Plasmodium falciparum. Kind of series: Antimalarial activity against chloroquine-resistant Plasmodium falciparum K1 in human erythrocytes after 48 hrs by [3H]hypoxanthine uptake. It counts as functional, organism-based. A digest of the protocol:
(§2)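 P. falciparum grown in human erythrocytes in RPMI 1640 with 25 mM HEPES, 32 mM NaHCO3 and 10% human serum, gassed 3% O2/4% CO2/93% N2. Assay at 2% parasitemia, 0.5% hematocrit, drug stocks in DMSO diluted in medium, in triplicate. After 24 h at 37 °C, [3H]-hypoxanthine added and incubation continued 24 h. Scintillation counting; IC50 by probit interpolation of log dose-response, three independent experiments.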

Series [5] is described as follows: Clearance in iv and orally dosed dog blood. It counts as ADME, organism-based, Canis lupus familiaris. Particulars: whole blood. A digest of the protocol: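 Single intravenous and oral doses were given to the mouse, rat, dog and/or monkey. Drug was measured in blood to derive blood clearance, elimination half-life and % oral bioavailability.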
In series [6] the test system is Plasmodium falciparum. The series is described as follows: Antimalarial activity against chloroquine-sensitive Plasmodium falciparum 3D7 in human erythrocytes after 48 hrs by [3H]hypoxanthine uptake. It counts as functional, organism-based. Summed up:
as §2

For another series, the system named is Plasmodium berghei. The series is described as follows: Antimalarial activity as reduced parasitaemia against Plasmodium berghei ANKA infected CD1 mice (Mus musculus) after 4 days. It counts as functional. Conditions: 96 h. Summed up: as §1
Series [7] deals with Plasmodium falciparum. The series is described as follows: Antimalarial activity against chloroquine-sensitive Plasmodium falciparum HB3 in human erythrocytes after 48 hrs by [3H]hypoxanthine uptake. The format is functional, organism-based. Summed up:
as §2

Series [8] deals with Voltage-gated inwardly rectifying potassium channel KCNH2 (Homo sapiens, UniProt Q12809). Kind of series: Inhibition of human cloned ERG.
Voltage-gated inwardly rectifying potassium channel KCNH2, sequence (Q12809 whole entry): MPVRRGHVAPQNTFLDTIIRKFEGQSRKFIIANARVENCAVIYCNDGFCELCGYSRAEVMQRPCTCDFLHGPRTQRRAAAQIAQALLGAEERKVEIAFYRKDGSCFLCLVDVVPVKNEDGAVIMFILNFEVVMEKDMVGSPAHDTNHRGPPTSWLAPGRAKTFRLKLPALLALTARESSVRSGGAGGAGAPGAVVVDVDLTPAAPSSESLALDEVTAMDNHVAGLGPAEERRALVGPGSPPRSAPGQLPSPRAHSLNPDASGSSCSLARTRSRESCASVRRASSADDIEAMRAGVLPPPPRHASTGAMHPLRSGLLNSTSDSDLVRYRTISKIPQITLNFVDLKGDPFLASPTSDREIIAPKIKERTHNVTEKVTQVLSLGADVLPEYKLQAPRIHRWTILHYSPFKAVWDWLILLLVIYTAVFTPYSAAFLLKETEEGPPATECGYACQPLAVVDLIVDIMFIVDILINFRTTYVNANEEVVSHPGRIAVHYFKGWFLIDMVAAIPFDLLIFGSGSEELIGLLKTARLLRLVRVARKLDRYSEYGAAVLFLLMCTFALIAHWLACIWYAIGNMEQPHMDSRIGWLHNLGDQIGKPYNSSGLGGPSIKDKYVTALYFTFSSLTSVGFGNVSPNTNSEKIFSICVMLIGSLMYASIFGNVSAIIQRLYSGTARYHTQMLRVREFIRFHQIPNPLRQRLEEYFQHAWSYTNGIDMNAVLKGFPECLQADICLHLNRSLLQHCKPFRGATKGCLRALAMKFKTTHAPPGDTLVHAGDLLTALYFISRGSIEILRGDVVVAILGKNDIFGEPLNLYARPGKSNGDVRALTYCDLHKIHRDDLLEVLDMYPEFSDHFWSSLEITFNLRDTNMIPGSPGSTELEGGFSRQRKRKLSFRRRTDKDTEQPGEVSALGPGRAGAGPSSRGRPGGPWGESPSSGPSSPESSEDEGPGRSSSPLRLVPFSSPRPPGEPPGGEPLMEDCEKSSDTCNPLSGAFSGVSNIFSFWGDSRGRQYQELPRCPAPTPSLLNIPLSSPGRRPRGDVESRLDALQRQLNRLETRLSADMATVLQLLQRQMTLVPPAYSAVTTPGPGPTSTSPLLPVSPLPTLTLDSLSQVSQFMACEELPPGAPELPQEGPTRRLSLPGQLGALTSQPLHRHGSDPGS
Another series deals with Rhesus monkey. Kind of series: Toxicity in monkey assessed as increase in QTc interval. The format is organism-based, Macaca mulatta. Conditions: in vivo. A digest of the protocol: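 Repeat-dose toxicity studies in monkeys, with QTc intervals and ECG rhythm monitored.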
Series [9] addresses T1, Cytochrome P450 3A4. Kind of series: Inhibition of human recombinant CYP3A4 using phenyl-piperazinyl-methyl-benzyl-resofurin as substrate. It counts as ADME. A digest of the protocol:
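Concentration-dependent inhibition of major human cytochrome P450 isozymes (recombinant enzymes) was tested using fluorescent probe substrates. Mean IC50 values were reported.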

For a further series, the species on record is Homo sapiens. Kind of series: Protein binding in human. It counts as ADME, organism-based. Conditions: in vivo. A digest of the protocol:
(§3)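 Protein binding and blood-cell association were assessed in vitro in plasma or whole blood from preclinical species and humans.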

The species entered for another series is Mus musculus. The series is described as follows: Protein binding in mouse. It counts as ADME, organism-based. Particulars: in vivo. Summed up: as §3
Series [10] concerns Heme. Kind of series: Binding affinity to heme in 20 mM SDS surfactant assessed as equilibrium constant by UV-visible spectrophotometry.
Series [11] deals with Plasmodium yoelii. Kind of series: Antimalarial activity as ED100 in peripheral blood against Plasmodium yoelii 17X infected CD1 mice (Mus musculus) after 4 days. It counts as functional.
Series [12] deals with Heme. The series is described as follows: Binding affinity to heme in […] CTAB surfactant assessed as equilibrium constant by UV-visible spectrophotometry.
Series [13] has as its system Heme. Kind of series: Binding affinity to heme in 5 mM CTAB surfactant assessed as equilibrium constant by UV-visible spectrophotometry.
Series [14] deals with Heme. Kind of series: Binding affinity to heme in 1.2 mM TX-100 surfactant assessed as equilibrium constant by UV-visible spectrophotometry.
The subject of series [15] is Plasmodium yoelii. The series is described as follows: Antimalarial activity as reduced parasitaemia against Plasmodium yoelii 17X infected CD1 mice (Mus musculus) after 4 days. The format is functional. Particulars: 96 h.
Series [16] relates to Heme. Kind of series: Binding affinity to heme in 20 mM CTAB surfactant assessed as equilibrium constant by UV-visible spectrophotometry.
In series [17] the test system is Heme. The series is described as follows: Binding affinity to heme in 50 mM SDS surfactant assessed as equilibrium constant by UV-visible spectrophotometry.

The results in this text go back to ChEMBL document CHEMBL1140918, “Candidate selection and preclinical evaluation of N-tert-butyl isoquine (GSK369796), an affordable and effective 4-aminoquinoline antimalarial for the 21st century” (J Med Chem, 2009).

What is called IC50 is the midpoint of a concentration-inhibition curve. The ED50 is the midpoint of the dose-response relation.

SMILES strings stand for the structures. Calls of active or inactive are those of the source. The rule behind the calls is not given here. Bounds are passed on as bounds.

As for `OC(c1cc(C(F)(F)F)nc2c(C(F)(F)F)cccc12)C1CCCCN1` (stereo not drawn), in the series on Heme [1], the Activity came out at 3.84.
Consider `CCN(CC)Cc1ccc(Nc2ccnc3cc(Cl)ccc23)cc1O` [ISOQUINE], for which the IC50 entry is “Active” at Cytochrome P450 3A4 [2]; 17.6 nM in the series on Plasmodium falciparum [4]; 11.6 nM in the series on Plasmodium falciparum [6]; 12.6 nM with Plasmodium falciparum [7]; 3900 nM in [8]. In addition, the outcome with Plasmodium yoelii [3] was inactive. This molecule had a clearance in series [5] of 151 mL/min/kg. In addition, the median effective dose (ED50) in the series with Plasmodium berghei worked out at 3.7 mg/kg. In the series on Plasmodium berghei, the ED90 was 5.3 mg/kg.
In the case of `CC(C)(C)NCc1cc(Nc2ccnc3cc(Cl)ccc23)ccc1F`, the result in the series with Plasmodium yoelii [3] was inactive.
Turning to `CCCCN(CCCC)CCC(O)c1cc2c(Cl)cc(Cl)cc2c2cc(C(F)(F)F)ccc12` (stereo not drawn) [HALOFANTRINE], the Activity entry in the series on Rhesus monkey was “Toxic”.
Take `CCNCc1cc(Nc2ccnc3cc(Cl)ccc23)ccc1O` [DESETHYL AMODIAQUINE]: the IC50 on Cytochrome P450 3A4 [9] is more than 100000 nM; in series [8] it was 9500 nM. In addition, the result with Plasmodium yoelii [3] was inactive. Further, the Activity came out at 86% in the series listed under Homo sapiens and 74% in the series listed under Mus musculus.
Turning to `CCN(CC)CCCC(C)Nc1ccnc2cc(Cl)ccc12` (stereo not drawn) [CHLOROQUINE], the Activity in the series with Heme [10] was 4.4; in the series with Plasmodium yoelii [11], more than 40 mg/kg; with Heme [12], 4; in the series with Heme [13], 4.69; in the series with Heme [1] it was 5.3; in the series with Heme [14], 6.23. Further, the Activity entry with Rhesus monkey was “Toxic”; in the series with Heme [16], 4.7; in the series with Heme [17], 3.8. Also, the ED50 in the series with Plasmodium yoelii [15] was determined as 3.3 mg/kg. The ED90 in the series on Plasmodium yoelii [15] amounted to 4.4 mg/kg.
